Source: PubChem
Hits are enriched below; roughly 7.6% of the tested compounds scored in any of these assays.
D1 mod – D1 dopamine receptor (human) allosteric modulation; HEK293 D1, CRE-luciferase, dopamine EC30 potentiation; actives deviate in either direction; B-score at 10 µM; actives 5.9% (n = 58,000); P21728; AID 641;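 active = luminescence count or its row- and column-corrected plate score outside the 99.7% band of the plate's sample wells, on either side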
M1 ag – agonists of M1 muscarinic receptor; CHO-M1 cells, Fluo-4 calcium fluorescence, agonist mode; hits give high values; B-score at 10 µM; actives 3% (n = 64,000); AID 626;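 active = fluorescence rise, raw or as B-score row- and column-corrected plate score, outside the 99.7% band of its plate's samples, either direction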
HEK293 NFkB inh – inhibitors of the PMA/ionomycin-induced NF-kB reporter in HEK293 cells | HEK-293 NF-kB luciferase reporter, luminescence | inhibition, % at 3 µM | actives 0.21% (n = 62,000);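 active = inhibition above the mean of all tested compounds plus 3 SD, cut at about 40% in these data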
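Timing: 1 h pretreatment, 16 h stimulation, 37 °C; system: HEK-293 cells with stable firefly luciferase reporter driven by four HIV NF-kB elements; doses: 3 µM once, 0.30% DMSO; measured by: luciferase luminescence; control set: DMSO and 10 µM reference inhibitor; repeats: single test; reagent: PMA plus ionomycin mix as NF-kB-activating stimulus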
M1 antagonist – antagonists of rat M1 muscarinic receptor. CHO-M1 cells, Fluo-4 calcium, ACh EC80 antagonist mode; hits give low values. B-score at 10 µM. actives 3.4% (n = 64,000). AID 628;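 active = calcium fluorescence response, raw or row-and-column corrected B-score, differing from the plate sample mean either way at a set confidence level, mostly lower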
hDAT+cocaine – human DAT dopamine uptake with cocaine, either direction; actives 1.3% (n = 110,000); LLC-PK1 hDAT cells, [14C]-dopamine uptake with cocaine IC80; actives deviate in either direction; AID 449768; B-score at 10 µM;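 active = Z score or B-score, a plate-position-corrected score, falls beyond the plate's 99.7% confidence bounds, in either direction; inactive = both scores lie inside the 99.7% bounds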
Target sequence (Q01959 whole entry, looked up): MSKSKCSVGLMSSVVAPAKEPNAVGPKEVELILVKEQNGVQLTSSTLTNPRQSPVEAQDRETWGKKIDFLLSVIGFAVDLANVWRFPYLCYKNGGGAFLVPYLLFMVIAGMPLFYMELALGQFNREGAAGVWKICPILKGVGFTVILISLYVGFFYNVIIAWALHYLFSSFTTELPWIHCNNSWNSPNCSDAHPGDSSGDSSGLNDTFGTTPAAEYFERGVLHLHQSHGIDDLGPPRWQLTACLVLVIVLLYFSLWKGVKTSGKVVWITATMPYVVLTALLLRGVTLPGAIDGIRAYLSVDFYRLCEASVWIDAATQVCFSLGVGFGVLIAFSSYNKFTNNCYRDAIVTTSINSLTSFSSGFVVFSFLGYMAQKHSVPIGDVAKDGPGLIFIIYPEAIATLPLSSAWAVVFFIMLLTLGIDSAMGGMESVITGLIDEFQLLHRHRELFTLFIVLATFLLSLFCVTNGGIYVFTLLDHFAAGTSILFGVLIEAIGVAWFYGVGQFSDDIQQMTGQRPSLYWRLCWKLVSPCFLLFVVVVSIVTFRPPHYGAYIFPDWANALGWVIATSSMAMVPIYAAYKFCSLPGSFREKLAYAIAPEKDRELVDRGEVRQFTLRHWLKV
Jurkat viability – reduces viability or proliferation of Jurkat cells. inhibition, % at 4 µM. Jurkat E6.1 viability, ATP luminescence, 48 h. actives 1.2% (n = 56,000). AID 463;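 active = inhibition above the mean inhibition of all tested compounds plus 3 SD, cut at about 28% in these data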
Large screens that a line does not name were inactive; ! = a repeat was not active.

COc1ccc(-c2csc(N3C(=N)SCC3=O)n2)cc1	hDAT+cocaine 1.9 (no result: D1 mod, M1 ag, HEK293 NFkB inh, M1 antagonist, Jurkat viability)
CCc1ccc(C(=O)COC(=O)CNC(=O)c2cccs2)cc1	none (no result: D1 mod, M1 ag, HEK293 NFkB inh, M1 antagonist, Jurkat viability)
Cc1cc(C)n2nc(C(=O)OCC(=O)Nc3ccc4c(c3)OCO4)nc2n1	D1 mod -4.9
CCCn1c(=NC(=O)c2ccncc2)c(C(=O)OCC)cc2c(=O)n3cccc(C)c3nc21	none (no result: hDAT+cocaine)
COc1ccc(Nc2nc(N)nc(CN3CCc4ccccc4C3)n2)cc1	none
COc1cc(C(CC(=O)N2CCCC2)c2c(OC)cc(OC)c3c(-c4ccccc4)cc(=O)oc23)cc(OC)c1OC (stereo not drawn)	hDAT+cocaine 2.7 (no result: D1 mod, M1 ag, HEK293 NFkB inh, M1 antagonist, Jurkat viability)
N#CC12CCCCC1CC1CCCCC1(C#N)N2Cc1cccnc1 (stereo not drawn)	none (no result: D1 mod, HEK293 NFkB inh, Jurkat viability)
NCCCCCc1nnc(SCc2ccccc2Cl)o1	none
Clc1ncnc2scc(-c3ccccc3)c12	none (no result: D1 mod, M1 ag, HEK293 NFkB inh, M1 antagonist, Jurkat viability)
CCc1cccc2c(C#N)cn(CCOc3ccccc3OC)c12	none
CCOC(=O)c1oc2ccccc2c1NC(=O)Cc1cccs1	none
CC(NS(=O)(=O)c1ccc(Cl)cc1)C(=O)NCc1ccco1 (stereo not drawn)	none (no result: D1 mod, M1 ag, HEK293 NFkB inh, M1 antagonist, Jurkat viability)
O=C(Nc1ccc(N2CCCC2)cc1)c1cccc(F)c1	D1 mod -4.9, Jurkat viability 69
Cc1oc(-c2ccccc2Cl)nc1CSCC(=O)N1CCCC1	HEK293 NFkB inh 87, Jurkat viability 39
CS(=O)(=O)Nc1ccc(C(=O)Nc2ccccc2C(=O)N2CCCC2)cc1	none
O=C1Nc2ccccc2C12OCCCCO2	none
CCN(CC)C(=O)C(C)OC(=O)COc1ccc(Cl)cc1C (stereo not drawn)	M1 antagonist 1.86
CCOC(=O)N1CCN(C(c2cccc(OC)c2)c2sc3nc(C)nn3c2O)CC1 (stereo not drawn)	D1 mod -6.8
O=C(CSc1nnc(CN2CCCCCC2=O)n1-c1ccccn1)NCC(F)(F)F	D1 mod -3.34
Cc1cc(NC(=O)CN2CC3CC(C2)c2cccc(=O)n2C3)nc2c1c(=O)oc1ccccc12 (stereo not drawn)	none (no result: hDAT+cocaine)
CCCCN(C)C(=O)C1CCC(=O)N(c2cc(OC)c(OC)c(OC)c2)C1c1ccc(OC)cc1 (stereo not drawn)	hDAT+cocaine -8.4 (no result: Jurkat viability)
COc1ccc(-c2nnn(CC(=O)N(CC(=O)NC3CCCC3)c3cccc(C)c3)n2)cc1OC	hDAT+cocaine 2.8
N#Cc1cn(CC(=O)N2CCCC2)c2ccccc12	none
COc1cc(-c2nc3n(n2)C(c2cccc(OC)c2OC)C2=C(CCCC2=O)N3)cc(OC)c1OC (stereo not drawn)	hDAT+cocaine 2.7
COc1ccc(NS(=O)(=O)c2cc(OC)ccc2NC(=O)c2cc(C)oc2C)cc1	Jurkat viability 94
COc1ccc(CC(NC(C)=O)C(=O)NC2CCN(c3c4c(nc5ncnn35)CCC4)CC2)cc1 (stereo not drawn)	none (no result: D1 mod)
COc1ccc(N(C(=O)Cn2nnc3ccccc32)C(C(=O)NCc2ccco2)c2ccc(C)o2)cc1 (stereo not drawn)	hDAT+cocaine 3.1
COc1cccc(-c2nn(-c3ccccc3)cc2C(=O)NCC(=O)O)c1	none
COc1cccc(C2CC(c3ccc(Cl)cc3)n3nc(N)nc3N2)c1 (stereo not drawn)	none
CCOC(=O)C1CCCN(C(=O)C2c3ccccc3Oc3ccccc32)C1 (stereo not drawn)	M1 antagonist 0.68
Cn1c(SCC(=O)N2CCOCC2)nc2sc3c(c2c1=O)CCCC3	none
COc1ccc(CNC(=O)C(C#N)c2nc3ccccc3nc2N2CCN(C)CC2)cc1 (stereo not drawn)	none
CCOC(=O)c1[nH]c(C)c(C(=O)Nc2cc(OC)ccc2OC)c1C	Jurkat viability 80 (no result: hDAT+cocaine)
COc1ccc(OC)c(S(=O)(=O)Nc2ccc(CC(=O)O)cc2)c1	none
CCN(CC)c1ccc2cc(-c3nnc(-c4ccncc4)o3)c(=O)oc2c1	M1 ag 401, M1 antagonist -15 (no result: D1 mod, HEK293 NFkB inh, Jurkat viability)
CCCC(=O)NC(=S)Nc1c(C)cc(Br)cc1C	none (no result: D1 mod, M1 ag, HEK293 NFkB inh, M1 antagonist, Jurkat viability)
COc1ccc(N(CC(=O)NC2CCCC2)C(=O)Cn2nnc(-c3ccc(C)cc3)n2)cc1	hDAT+cocaine 2.5
CCOC(=O)c1cnc(SC2CCc3ccccc3C2=O)nc1N (stereo not drawn)	hDAT+cocaine 2.74
COc1ccccc1/C=c1\sc2nc(-c3ccco3)nn2c1=O	none
CCOC(=O)N1CCN(CC(O)c2ccc3c(c2)CCN3)CC1 (stereo not drawn)	D1 mod -3.9
CCCN1Cc2cccc(C(=O)Nc3ccc(C)cc3)c2C1=O	hDAT+cocaine -7.97 (no result: D1 mod, M1 ag, HEK293 NFkB inh, M1 antagonist, Jurkat viability)
O=C(CN1CCC(n2nnc3ccccc32)CC1)Nc1ccc2c(c1)CCC2	hDAT+cocaine 3.1 (no result: D1 mod)
